Experimental data as given in ChEMBL document CHEMBL1125031, “Structure-activity relationship of antiestrogens. Studies on 2,3-diaryl-1-benzopyrans” (J Med Chem, 1990).

Legend:
[1] = biological target: T1, Estrogen receptor (Rattus norvegicus) (UniProt P06211+Q62986); test: Estrogenic activity as mean uterine weight in rats after 10 ug dose; format: functional
Method in brief: (§1)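 Immature female Sprague-Dawley rats, 21–23 days old, in groups of 6–9. Test doses suspended in 0.2 mL propylene glycol–0.9% saline (1:1, v/v) and given subcutaneously on three consecutive days; vehicle-only controls. Autopsy 24 h after the last injection, uterine wet weight recorded in mg as mean ± SD.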

[2] = biological target: T1, Estrogen receptor (Rattus norvegicus); test: Antiestrogenic activity in presence of estradiol as mean uterine weight in rats after 10 ug dose; format: functional
[3] = biological target: T1, Estrogen receptor (Rattus norvegicus); test: Estrogenic activity as mean uterine weight in rats after 1 mg dose; format: functional; method in brief: as §1
[4] = biological target: T1, Estrogen receptor (Rattus norvegicus); test: Antiestrogenic activity in presence of estradiol at 10 ug/rat; format: functional
[5] = biological target: T1, Estrogen receptor (Rattus norvegicus); test: Antiestrogenic activity in presence of estradiol at 30 ug/rat; format: functional
[6] = biological target: T1, Estrogen receptor (Rattus norvegicus); test: Antiestrogenic activity in presence of estradiol at 0 ug/rat; format: functional
[7] = biological target: T1, Estrogen receptor (Rattus norvegicus); test: Antiestrogenic activity in presence of estradiol at 1 ug/rat; format: functional
[8] = biological target: T1, Estrogen receptor (Rattus norvegicus); test: Estrogenic activity as mean uterine weight in rats at 0 ug/rat; format: functional; method in brief: as §1
[9] = biological target: T1, Estrogen receptor (Rattus norvegicus); test: Estrogenic activity as mean uterine weight in rats at 1 ug/rat; format: functional; method in brief: as §1
[10] = biological target: T1, Estrogen receptor (Rattus norvegicus); test: Estrogenic activity as mean uterine weight in rats at 30 ug/rat; format: functional; method in brief: as §1
[11] = biological target: T1, Estrogen receptor (Rattus norvegicus); test: Mean percent inhibition of uterotrophic effect in rats at 0 ug/rat; format: functional
[12] = biological target: T1, Estrogen receptor (Rattus norvegicus); test: Mean percent inhibition of uterotrophic effect in rats at 1 ug/rat; format: functional
[13] = biological target: T1, Estrogen receptor (Rattus norvegicus); test: Mean percent inhibition of uterotrophic effect in rats at 10 ug/rat; format: functional
[14] = biological target: T1, Estrogen receptor (Rattus norvegicus); test: Mean percent inhibition of uterotrophic effect in rats at 30 ug/rat; format: functional
[15] = biological target: T1, Estrogen receptor (Rattus norvegicus); test: Estrogenic activity as mean uterine weight in rats at 10 ug/rat; format: functional; method in brief: as §1
[16] = biological target: T1, Estrogen receptor (Rattus norvegicus); test: Antiestrogenic activity in presence of estradiol as mean uterine weight in rats at 1 mg dose

SMILES: COc1ccc2c(c1)OC(c1ccc(OCCN3CCCC3)cc1)C(c1ccccc1)C2=O (stereo unspecified)
- Mean weight [1]: 12 mg
- Mean weight [2]: 46.5 mg

SMILES: O=c1c(-c2ccccc2)c(-c2ccccc2)oc2cc(OCCN3CCCC3)ccc12
- Mean weight [1]: 11.1 mg
- Mean weight [2]: 40.7 mg

SMILES: Oc1ccc(C2Oc3ccccc3CC2c2ccccc2)cc1 (stereo unspecified)
- Mean weight [3]: 14.9 mg
- Mean weight [2]: 59 mg

SMILES: Oc1ccc(C2Oc3ccccc3C=C2c2ccccc2)cc1 (stereo unspecified)
- Mean weight [3]: 13.8 mg
- Mean weight [2]: 48.8 mg

SMILES: COc1ccc2c(c1)OC(c1ccc(OCCN3CCCC3)cc1)C(c1ccccc1)=C2 (stereo unspecified)
- Mean weight [4]: 27.5 mg
- Mean weight [5]: 23.6 mg
- Mean weight [6]: 44.7 mg
- Mean weight [7]: 38.3 mg
- Mean weight [1]: 27.6 mg
- Mean weight [2]: 28.3 mg
- Mean weight [8]: 10.6 mg
- Mean weight [9]: 23.8 mg
- Mean weight [10]: 25 mg
- inhibition [11]: 0%
- inhibition [12]: 9%
- inhibition [13]: 50%
- inhibition [14]: 65%

SMILES: O=c1c(-c2ccccc2)c(-c2ccc(OCCN3CCCC3)cc2)oc2ccccc12
- Mean weight [1]: 13.2 mg
- Mean weight [2]: 40.3 mg

SMILES: C1=C(c2ccccc2)C(c2ccc(OCCN3CCCC3)cc2)Oc2ccccc21 (stereo unspecified)
- Mean weight [5]: 22.2 mg
- Mean weight [6]: 45.1 mg
- Mean weight [7]: 39.9 mg
- Mean weight [1]: 24.6 mg
- Mean weight [8]: 11.2 mg
- Mean weight [9]: 22.5 mg
- Mean weight [10]: 23.6 mg
- Mean weight [15]: 24.6 mg
- inhibition [11]: 0%
- inhibition [12]: 12%
- inhibition [13]: 66%
- inhibition [14]: 70%

SMILES: c1ccc(C2=C(c3ccc(OCCN4CCCC4)cc3)Oc3ccccc3C2)cc1
- Mean weight [3]: 24 mg
- Mean weight [2]: 29.4 mg

SMILES: Oc1ccc(C2=C(c3ccccc3)Cc3ccccc3O2)cc1
- Mean weight [3]: 26.2 mg
- Mean weight [16]: 46.7 mg

SMILES: c1ccc(C2Cc3ccccc3OC2c2ccc(OCCN3CCCC3)cc2)cc1 (stereo unspecified)
- Mean weight [3]: 12.3 mg
- Mean weight [2]: 57.2 mg
